Data published in ChEMBL document CHEMBL1154612, “Discovery and validation of a series of aryl sulfonamides as selective inhibitors of tissue-nonspecific alkaline phosphatase (TNAP)” (J Med Chem, 2009).
Converted amounts (≈) assume the structure as drawn.

What was measured:
[1] = Solubility at pH 7.4 by direct UV method; type: physicochemical; conditions: buffer
Procedure, shortened: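 Direct UV kinetic solubility in aqueous buffer at pH 7.4, in duplicate. Samples held at room temperature for at least 18 h, then filtered to remove precipitate. UV absorbance (250-498 nm) compared with spectra of precipitation-free reference solutions.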

[2] = Metabolic stability in rat plasma after 30 mins; type: ADME, cell-free; conditions: read-out: Stability
Procedure, shortened: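 Compounds incubated in fresh rat plasma at 37 °C for 30 min. Reported as percent remaining.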

[3] = Metabolic stability in rat liver microsomes after 30 mins; type: ADME, Microsome; conditions: read-out: Stability
Procedure, shortened: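 Compounds incubated in triplicate with pooled rat liver microsomes plus NADPH at 37 °C for 30 min. Reported as percent remaining.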

[4] = target: T1, Alkaline phosphatase, tissue-nonspecific isozyme (Homo sapiens, UniProt P05186); test: Inhibition of TNAP transfected in african green monkey COS1 cells by luminescent assay
T1 sequence (P05186 whole entry): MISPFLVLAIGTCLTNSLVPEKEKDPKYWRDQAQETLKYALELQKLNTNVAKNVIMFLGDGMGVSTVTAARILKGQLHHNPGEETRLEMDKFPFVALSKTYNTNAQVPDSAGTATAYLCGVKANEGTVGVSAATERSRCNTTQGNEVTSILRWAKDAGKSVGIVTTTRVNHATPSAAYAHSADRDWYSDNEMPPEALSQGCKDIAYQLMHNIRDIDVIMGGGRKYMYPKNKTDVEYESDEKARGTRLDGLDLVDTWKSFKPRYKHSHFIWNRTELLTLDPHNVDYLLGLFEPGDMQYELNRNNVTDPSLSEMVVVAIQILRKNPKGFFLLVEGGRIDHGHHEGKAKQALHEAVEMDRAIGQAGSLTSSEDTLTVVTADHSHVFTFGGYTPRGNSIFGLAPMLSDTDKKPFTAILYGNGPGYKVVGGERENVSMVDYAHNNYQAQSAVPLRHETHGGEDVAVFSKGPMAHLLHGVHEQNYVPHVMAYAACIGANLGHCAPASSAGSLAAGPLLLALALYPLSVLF

[5] = Permeability by PAMPA assay; type: ADME
[6] = target: T2, Phosphoethanolamine/phosphocholine phosphatase (Homo sapiens) (UniProt Q8TCT1); test: Inhibition of PHOSPHO1 assessed as inorganic phosphate release; conditions: concentration not given here
T2 sequence (whole entry): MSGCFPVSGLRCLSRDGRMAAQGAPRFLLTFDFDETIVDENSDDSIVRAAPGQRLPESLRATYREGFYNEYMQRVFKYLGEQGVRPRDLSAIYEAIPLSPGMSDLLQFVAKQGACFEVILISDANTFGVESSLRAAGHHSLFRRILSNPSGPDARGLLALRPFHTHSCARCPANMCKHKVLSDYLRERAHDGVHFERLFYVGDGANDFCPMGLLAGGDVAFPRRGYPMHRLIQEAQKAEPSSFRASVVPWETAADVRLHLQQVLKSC

[7] = target: Intestinal-type alkaline phosphatase (Homo sapiens, UniProt P09923); test: Inhibition of IAP by luminescent assay
[8] = Cmax in rat at 4.13 mg/kg, sc; type: ADME, organism-based; parameters: dose 4.13 mg/kg, route subcutaneous; conditions: in vivo
Procedure, shortened: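 Rats dosed subcutaneously with 400 microliters of a […] solution (4.13 mg/kg) in 50% DMSO in normal saline. Blood drawn and frozen immediately, plasma kept at -20 °C. Compound quantified by LC-MS/MS (electrospray, C18 reverse-phase, water-acetonitrile gradient) against a 7-point calibration curve built from peak areas of serial dilutions.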

[9] = target: T3, Ectonucleotide pyrophosphatase/phosphodiesterase family member 1 (Homo sapiens) (UniProt P22413); test: Inhibition of NPP1; conditions: concentration not given here
T3 sequence (whole entry): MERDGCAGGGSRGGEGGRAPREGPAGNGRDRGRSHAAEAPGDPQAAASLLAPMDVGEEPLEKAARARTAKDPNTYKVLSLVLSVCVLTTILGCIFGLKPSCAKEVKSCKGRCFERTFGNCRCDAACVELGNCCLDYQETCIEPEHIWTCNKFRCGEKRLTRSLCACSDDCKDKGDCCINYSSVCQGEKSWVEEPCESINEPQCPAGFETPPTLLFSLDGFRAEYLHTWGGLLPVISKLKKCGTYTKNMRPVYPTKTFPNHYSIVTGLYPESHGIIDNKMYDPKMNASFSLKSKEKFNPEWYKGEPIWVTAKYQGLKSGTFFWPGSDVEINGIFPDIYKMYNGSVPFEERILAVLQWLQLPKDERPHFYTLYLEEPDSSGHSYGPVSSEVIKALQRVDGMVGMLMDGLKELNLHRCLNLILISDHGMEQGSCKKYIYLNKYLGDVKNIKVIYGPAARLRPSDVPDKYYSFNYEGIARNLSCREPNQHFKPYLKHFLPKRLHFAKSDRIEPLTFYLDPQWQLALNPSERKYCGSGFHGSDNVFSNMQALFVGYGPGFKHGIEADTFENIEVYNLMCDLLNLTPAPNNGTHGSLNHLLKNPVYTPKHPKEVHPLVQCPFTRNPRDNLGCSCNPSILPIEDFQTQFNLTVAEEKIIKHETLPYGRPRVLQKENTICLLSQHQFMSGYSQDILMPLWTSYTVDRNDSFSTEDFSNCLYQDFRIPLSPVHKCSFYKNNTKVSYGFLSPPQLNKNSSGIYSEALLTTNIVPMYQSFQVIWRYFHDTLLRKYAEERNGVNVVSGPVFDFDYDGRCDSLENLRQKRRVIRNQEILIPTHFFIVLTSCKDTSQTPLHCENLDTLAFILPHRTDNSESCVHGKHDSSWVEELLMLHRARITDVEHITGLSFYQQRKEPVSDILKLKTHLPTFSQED
Procedure, shortened: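 NPP1 activity with 5 mM pNP-TMP in 50 mM Tris pH 7.4 or 100 mM Tris pH 8.9 with 2 mM MgCl2 at 37 °C. Reaction started with enzyme and stopped with 1 M NaOH at set times. p-Nitrophenolate read at 410 nm, in triplicate, with no-enzyme controls. Inhibitor tested at 10 μM final.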

Intestinal-type alkaline phosphatase, sequence (P09923 whole entry): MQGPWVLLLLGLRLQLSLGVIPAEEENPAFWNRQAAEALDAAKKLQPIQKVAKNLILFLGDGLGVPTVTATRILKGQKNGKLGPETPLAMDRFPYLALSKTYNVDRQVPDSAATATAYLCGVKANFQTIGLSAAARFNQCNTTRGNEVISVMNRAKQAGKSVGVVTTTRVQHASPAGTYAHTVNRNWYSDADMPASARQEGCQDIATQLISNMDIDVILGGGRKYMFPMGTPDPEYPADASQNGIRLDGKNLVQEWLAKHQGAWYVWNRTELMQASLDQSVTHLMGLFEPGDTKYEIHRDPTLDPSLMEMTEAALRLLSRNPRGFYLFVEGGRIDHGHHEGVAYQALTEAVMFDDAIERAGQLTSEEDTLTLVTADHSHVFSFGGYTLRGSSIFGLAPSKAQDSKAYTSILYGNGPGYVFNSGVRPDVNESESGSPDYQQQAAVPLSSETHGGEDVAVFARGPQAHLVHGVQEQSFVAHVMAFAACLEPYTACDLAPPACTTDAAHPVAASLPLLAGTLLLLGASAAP

COc1ccc(C)cc1S(=O)(=O)Nc1cnc2ccccc2c1
solubility kinetic [1]: 71.6 µg/mL (≈ 218 µM)
remaining at 0.5 h [2]: 91%
remaining at 0.5 h [3]: 48%
IC50 [4]: 650 nM
permeability [5]: 7%

COc1ccc(F)cc1S(=O)(=O)Nc1cccnc1
IC50 [4]: 1290 nM

CCOc1ccc(Cl)cc1S(=O)(=O)Nc1cccnc1
IC50 [4]: 540 nM

COc1cc(C)c(C)cc1S(=O)(=O)Nc1cccnc1
IC50 [4]: 1680 nM

COc1ccc(OC)c(S(=O)(=O)Nc2cnc3ccccc3c2)c1
inhibition [6]: < 7.4%
solubility kinetic [1]: 138 µg/mL (≈ 401 µM)
remaining at 0.5 h [2]: 97%
remaining at 0.5 h [3]: 78%
IC50 [7]: > 100000 nM
Cmax [8]: 1500 ng/mL
inhibition [9]: < 9.5%
permeability [5]: 58%

COc1ccc(OC)c(CNc2cnc3ccccc3c2)c1
IC50 [4]: > 10000 nM

COc1ccc(Br)cc1S(=O)(=O)Nc1cnc2ccccc2c1
solubility kinetic [1]: 37.9 µg/mL (≈ 96.4 µM)
remaining at 0.5 h [2]: 66%
remaining at 0.5 h [3]: 49%
permeability [5]: 54%

COc1cc(S(=O)(=O)Nc2cccnc2)c(OC)cc1C
IC50 [4]: 1490 nM

COc1cc([N+](=O)[O-])ccc1S(=O)(=O)Nc1cccnc1
solubility kinetic [1]: 1.1 µg/mL (≈ 3.56 µM)
remaining at 0.5 h [2]: 99%
remaining at 0.5 h [3]: 68%
IC50 [4]: 3160 nM
permeability [5]: 51%

COc1ccc(OC)c(S(=O)(=O)Nc2ccc3ccccc3c2)c1
IC50 [4]: > 10000 nM

COc1ccc(OC)c(NS(=O)(=O)c2cnc3ccccc3c2)c1
IC50 [4]: > 10000 nM

COc1cc(C)c(Cl)cc1S(=O)(=O)Nc1cccnc1
IC50 [4]: 510 nM

COc1ccc(OC)c(S(=O)(=O)Nc2cccnc2)c1
IC50 [4]: 1060 nM

COc1cc([N+](=O)[O-])ccc1S(=O)(=O)Nc1cnc2ccccc2c1
solubility kinetic [1]: 178 µg/mL (≈ 495 µM)
remaining at 0.5 h [2]: 96%
remaining at 0.5 h [3]: 56%
IC50 [4]: 740 nM
permeability [5]: 11%

COc1ccc(C)cc1S(=O)(=O)Nc1cccnc1
solubility kinetic [1]: 28.5 µg/mL (≈ 102 µM)
remaining at 0.5 h [2]: 98%
remaining at 0.5 h [3]: 39%
IC50 [4]: 1850 nM
permeability [5]: 83%

CCOc1cc(C)c(Cl)cc1S(=O)(=O)Nc1cccnc1
IC50 [4]: 690 nM

COc1cc(S(=O)(=O)Nc2cccnc2)c(OC)cc1Br
IC50 [4]: 1550 nM

COc1cc(S(=O)(=O)Nc2cccnc2)c(OC)cc1Cl
IC50 [4]: 1130 nM

COc1cccc(S(=O)(=O)Nc2cnc3ccccc3c2)c1
IC50 [4]: > 10000 nM

COc1ccc(OC)c(S(=O)(=O)Nc2ccc3ncccc3c2)c1
IC50 [4]: > 10000 nM

CCOc1ccc(C)cc1S(=O)(=O)Nc1cccnc1
IC50 [4]: 1130 nM
